Laboratory results taken from ChEMBL document CHEMBL1148550, “4-Phenyl-4-[1H-imidazol-2-yl]-piperidine derivatives, a novel class of selective delta-opioid agonists” (Bioorg Med Chem Lett, 2006).

What was measured:
[1] = molecular target: Opioid receptors; delta & kappa (Homo sapiens) (UniProt P41145+P41143); assay: Selectivity for cloned human kappa opioid receptor over delta opioid receptor; format: protein assay
[2] = molecular target: T1, Delta-type opioid receptor (Homo sapiens, UniProt P41143); assay: Displacement of [3H]DPDPE from cloned human delta opioid receptor
How it was run: (§1)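 Radioligand competition binding at cloned human receptors: [³H]DAMGO for mu, [³H]DPDPE for delta, [³H]U69593 for kappa. Ki is the concentration giving half-maximal inhibition of tracer binding.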

[3] = molecular target: Opioid receptors; mu & delta (Homo sapiens) (UniProt P41143+P35372); assay: Selectivity for cloned human mu opioid receptor over delta opioid receptor; format: protein assay
Mu-type opioid receptor = Mu-type opioid receptor (Homo sapiens, UniProt P35372); assay: Displacement of [3H]DAMGO from cloned human mu opioid receptor; how it was run: as §1
[4] = molecular target: Kappa-type opioid receptor (Homo sapiens, UniProt P41145); assay: Displacement of [3H]U-69593 from cloned human kappa opioid receptor; how it was run: as §1
[5] = molecular target: T1, Delta-type opioid receptor; assay: Agonist potency assessed by [35S]GTP-gammaS binding assay in C6 Glioma cells expressing cloned human delta opioid receptor; format: functional, cell-based
How it was run: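 Membranes expressing human δ-opioid receptors; agonism read as percent stimulation of [³⁵S]GTPγS binding against log molar ligand concentration. pEC₅₀ derived from three-parameter logistic curve fits.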

T1 sequence (P41143 whole entry): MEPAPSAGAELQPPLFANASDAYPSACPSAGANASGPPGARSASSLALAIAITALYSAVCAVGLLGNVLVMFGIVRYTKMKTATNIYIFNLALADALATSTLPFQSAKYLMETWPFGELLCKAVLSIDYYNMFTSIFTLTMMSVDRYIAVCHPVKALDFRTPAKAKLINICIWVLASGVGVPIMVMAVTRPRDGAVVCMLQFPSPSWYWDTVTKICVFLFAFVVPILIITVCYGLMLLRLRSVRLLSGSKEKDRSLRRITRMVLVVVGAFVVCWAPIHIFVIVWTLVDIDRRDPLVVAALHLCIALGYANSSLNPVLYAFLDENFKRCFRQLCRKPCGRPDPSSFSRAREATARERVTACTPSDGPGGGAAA
Sequence of Opioid receptors; delta & kappa (Homo sapiens) (P41143 whole entry, looked up): as the sequence (P41143 whole entry) above
Sequence of Opioid receptors; delta & kappa (Homo sapiens) (P41145 whole entry, looked up): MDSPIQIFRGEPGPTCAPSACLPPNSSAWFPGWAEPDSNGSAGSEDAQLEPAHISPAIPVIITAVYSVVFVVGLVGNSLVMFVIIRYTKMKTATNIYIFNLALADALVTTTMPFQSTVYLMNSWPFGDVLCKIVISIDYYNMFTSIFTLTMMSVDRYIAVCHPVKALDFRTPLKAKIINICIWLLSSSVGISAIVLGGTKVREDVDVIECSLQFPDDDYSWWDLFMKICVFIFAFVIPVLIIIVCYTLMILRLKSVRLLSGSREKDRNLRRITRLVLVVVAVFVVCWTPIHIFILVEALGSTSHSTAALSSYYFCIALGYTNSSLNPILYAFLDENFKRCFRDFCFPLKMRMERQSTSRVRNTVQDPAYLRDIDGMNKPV
Sequence of Kappa-type opioid receptor (P41145 whole entry): as the sequence (P41145 whole entry, looked up) above
Sequence of Mu-type opioid receptor (P35372 whole entry): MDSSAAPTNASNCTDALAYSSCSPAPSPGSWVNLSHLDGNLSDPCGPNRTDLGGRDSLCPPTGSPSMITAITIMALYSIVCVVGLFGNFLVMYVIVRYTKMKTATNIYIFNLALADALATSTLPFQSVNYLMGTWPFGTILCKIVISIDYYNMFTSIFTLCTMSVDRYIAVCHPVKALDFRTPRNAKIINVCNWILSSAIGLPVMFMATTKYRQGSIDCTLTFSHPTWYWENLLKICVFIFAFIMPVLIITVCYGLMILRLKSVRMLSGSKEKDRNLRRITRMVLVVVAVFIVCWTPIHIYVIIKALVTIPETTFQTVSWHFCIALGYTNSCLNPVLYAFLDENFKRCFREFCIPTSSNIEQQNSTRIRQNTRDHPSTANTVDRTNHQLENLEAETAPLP
Sequence of Opioid receptors; mu & delta (Homo sapiens) (P35372 whole entry, looked up): as the sequence (P35372 whole entry) above
Sequence of Opioid receptors; mu & delta (Homo sapiens) (P41143 whole entry, looked up): as the sequence (P41143 whole entry) above

| SMILES | Ratio Ki [1] | Ki [2] | Ratio Ki [3] | Ki (Mu-type opioid receptor) | Ki [4] | EC50 [5] |
| --- | --- | --- | --- | --- | --- | --- |
| O=C(Nc1ccccc1)N1CCC(c2ccccc2)(c2nccn2C(=O)c2ccccc2)CC1 | 0.32 | 3700 nM | > 1.2 | > 4650 nM | 1190 nM | – |
| O=C(Nc1cccc(F)c1)N1CCC(c2ccccc2)(c2nccn2Cc2ccccc2)CC1 | – | – | – | > 4650 nM | > 4650 nM | – |
| CS(=O)(=O)N1CCC(c2ccccc2)(c2nccn2Cc2ccccc2)CC1 | 44 | 46 nM | > 101 | > 4650 nM | 2010 nM | – |
| CCNC(=O)N1CCC(c2ccccc2)(c2nccn2Cc2ccccc2)CC1 | – | – | – | > 4650 nM | 242 nM | – |
| NC(=O)N1CCC(c2ccccc2)(c2nccn2Cc2ccccc2)CC1 | 3.4 | 99 nM | > 51 | > 4650 nM | 334 nM | – |
| CN(C(=O)N1CCC(c2ccccc2)(c2nccn2Cc2ccccc2)CC1)c1ccccc1 | – | – | – | > 4650 nM | 397 nM | – |
| c1ccc(Cn2ccnc2C2(c3ccccc3)CCN(c3nc4ccccc4s3)CC2)cc1 | – | 73 nM | > 63 | > 4650 nM | – | 26 nM |
| NS(=O)(=O)N1CCC(c2ccccc2)(c2nccn2Cc2ccccc2)CC1 | > 44 | 106 nM | > 44 | > 4650 nM | > 4650 nM | – |
| O=C(Nc1ccccc1)N1CCC(c2ccccc2)(c2nccn2Cc2cccc(F)c2)CC1 | 15 | 128 nM | > 36 | > 4650 nM | 1880 nM | – |
| c1ccc(Cn2ccnc2C2(c3ccccc3)CCN(c3ncccn3)CC2)cc1 | 28 | 18 nM | > 258 | > 4650 nM | 505 nM | 14 nM |
| COc1ccccc1NC(=O)N1CCC(c2ccccc2)(c2nccn2Cc2ccccc2)CC1 | – | – | – | > 4650 nM | 782 nM | – |
| c1ccc(Cn2ccnc2C2(c3ccccc3)CCN(c3nccs3)CC2)cc1 | 32 | 79 nM | > 58 | > 4650 nM | 2530 nM | 98 nM |
| O=C(Nc1ccccc1)N1CCC(c2ccccc2)(c2nccn2Cc2ccccn2)CC1 | 0.015 | 3070 nM | 0.46 | 1420 nM | 46 nM | – |

The next lines start with the values.

| Ratio Ki [1] | Ki [2] | Ratio Ki [3] | Ki (Mu-type opioid receptor) | Ki [4] | EC50 [5] | SMILES |
| --- | --- | --- | --- | --- | --- | --- |
| 5.3 | 161 nM | > 29 | > 4650 nM | 858 nM | – | CN1CCN(C(=O)N2CCC(c3ccccc3)(c3nccn3Cc3ccccc3)CC2)CC1 |
| 1.5 | 97 nM | 12 | 1210 nM | 148 nM | – | O=C(Nc1ccc(F)cc1)N1CCC(c2ccccc2)(c2nccn2Cc2ccccc2)CC1 |
| – | – | – | 497 nM | > 465 nM | – | CC(c1ccccc1)n1ccnc1C1(c2ccccc2)CCN(C(=O)Nc2ccccc2)CC1 (configuration not stated) |
| 11 | 203 nM | > 23 | > 4650 nM | 2160 nM | – | O=C(Nc1ccccc1)N1CCC(c2ccccc2)(c2nccn2Cc2ccc(F)cc2)CC1 |
| 1.6 | 81 nM | > 5.7 | > 465 nM | 126 nM | 1480 nM | O=C(Nc1ccccc1)N1CCC(c2ccccc2)(c2nccn2Cc2ccccc2)CC1 |
| – | > 465 nM | – | > 465 nM | > 4650 nM | – | O=C(Nc1ccccc1)N1CCC(c2ccccc2)(c2ncc[nH]2)CC1 |
| – | 3.2 nM | – | 980 nM | – | 832 nM | O=S(=O)(Nc1ccccc1)N1CCC(c2ccccc2)(c2nccn2Cc2ccccc2)CC1 |
| – | – | – | 428 nM | 116 nM | – | O=C(Nc1ccccc1)N1CCC(c2ccccc2)(c2nccn2Cc2ccccc2F)CC1 |
| – | – | – | 1380 nM | 152 nM | – | COc1cccc(NC(=O)N2CCC(c3ccccc3)(c3nccn3Cc3ccccc3)CC2)c1 |
| – | 44 nM | > 10 | > 465 nM | – | – | COc1ccc(NC(=O)N2CCC(c3ccccc3)(c3nccn3Cc3ccccc3)CC2)cc1 |
| 0.29 | 138 nM | 1.7 | 235 nM | 40 nM | – | Cn1c(N2CCC(c3ccccc3)(c3nccn3Cc3ccccc3)CC2)nc2ccccc21 |
| 9 | 217 nM | 15 | 3250 nM | 2060 nM | – | COc1cccc(Cn2ccnc2C2(c3ccccc3)CCN(C(=O)Nc3ccccc3)CC2)c1 |
| – | – | – | 2520 nM | 318 nM | – | O=C(Nc1ccccc1F)N1CCC(c2ccccc2)(c2nccn2Cc2ccccc2)CC1 |
